Source: ChEMBL document CHEMBL1154405, “An early response to environmental stress involves regulation of OmpX and OmpF, two enterobacterial outer membrane pore-forming proteins” (2007)
Calls of active or inactive are those of the source. The rule behind the calls is not given here.

Experiments:
Escherichia coli [1] = experiment: Effect on ompF-lacZ fusion translation in wild type Escherichia coli MC1061 assessed as percent decrease in Miller units of beta-galactosidase activity after 90 mins relative to control; type: functional; design: scale not given: the % may be the effect or the level left
Summary of the method: (§1)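 ompF promoter–lacZ fusions (pCeJa01, pCeJa02) carried in E. coli AG100 and its marA mutant CH164, and in MC1061 and MC1061 ompX::Cm. Cultures grown in LB (with or without NaCl) to OD600 0.2, then stress added at subinhibitory levels set per strain and promoter from MIC assays, 37°C. β-Galactosidase measured at time intervals (Miller method); percent decrease versus control, SD, Student t test.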

Escherichia coli [2] = experiment: Effect on ompF-lacZ fusion translation in wild type Escherichia coli MC1061 assessed as percent decrease in Miller units of beta-galactosidase activity after 120 mins relative to control; type: functional; design: scale not given: the % may be the effect or the level left; summary of the method: as §1
Escherichia coli [3] = experiment: Effect on ompF-lacZ fusion translation in ompX-negative Escherichia coli mutant assessed as percent decrease in Miller units of beta-galactosidase activity after 90 mins relative to control; type: functional; design: scale not given: the % may be the effect or the level left; summary of the method: as §1
Escherichia coli [4] = experiment: Effect on ompF-lacZ fusion translation in ompX-negative Escherichia coli mutant assessed as percent decrease in Miller units of beta-galactosidase activity after 120 mins relative to control; type: functional; design: scale not given: the % may be the effect or the level left; summary of the method: as §1
Escherichia coli [5] = experiment: Effect on ompF-lacZ fusion translation in wild type Escherichia coli AG100 assessed as percent decrease in Miller units of beta-galactosidase activity after 60 mins relative to control; type: functional; design: scale not given: the % may be the effect or the level left; summary of the method: as §1
Escherichia coli [6] = experiment: Increase in ompX-lacZ expression in Escherichia coli deltaompX mutant assessed as increase in beta-galactosidase activity after 60 mins relative to control; type: functional, organism-based
Summary of the method: (§2)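 Strains electrotransformed with an ompX–lacZ fusion plasmid (pMD08): E. coli JM109, MC1061 ompX::Cm, AG100, CH164 (marA), E. aerogenes ATCC 15038. Grown in LB (with or without NaCl) to OD600 0.2 at 37°C. Treated with subinhibitory stresses (MIC-derived) or NaCl osmotic shock. Miller units read after 60 min; means of five independent experiments with SD.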

Escherichia coli [7] = experiment: Increase in ompX-lacZ expression in Escherichia coli JM109 assessed as ompX upregulation after 60 mins relative to control; type: functional, organism-based; summary of the method: as §2
Escherichia coli [8] = experiment: Increase in ompX-lacZ expression in Escherichia coli JM109 assessed as increase in beta-galactosidase activity after 60 mins relative to control; type: functional, organism-based; summary of the method: as §2
Klebsiella aerogenes [9] = experiment: Increase in ompX-lacZ expression in Enterobacter aerogenes ATCC 15038 assessed as ompX upregulation after 60 mins relative to control; type: functional, organism-based; summary of the method: as §2
Klebsiella aerogenes [10] = experiment: Increase in ompX-lacZ expression in Enterobacter aerogenes ATCC 15038 assessed as increase in beta-galactosidase activity after 60 mins relative to control; type: functional, organism-based; summary of the method: as §2
Escherichia coli [11] = experiment: Increase in ompX-lacZ expression in marA-negative Escherichia coli CH164 mutant assessed as beta-galactosidase activity after 60 mins relative to control; type: functional; summary of the method: as §2
Escherichia coli [12] = experiment: Effect on ompF-lacZ fusion transcription in wild type Escherichia coli MC1061 assessed as percent decrease in Miller units of beta-galactosidase activity after 90 mins relative to control; type: functional; design: scale not given: the % may be the effect or the level left; summary of the method: as §1
Escherichia coli [13] = experiment: Effect on ompF-lacZ fusion transcription in wild type Escherichia coli MC1061 assessed as percent decrease in Miller units of beta-galactosidase activity after 120 mins relative to control; type: functional; design: scale not given: the % may be the effect or the level left; summary of the method: as §1
Escherichia coli [14] = experiment: Effect on ompF-lacZ fusion translation in wild type Escherichia coli AG100 assessed as percent decrease in Miller units of beta-galactosidase activity after 120 mins relative to control; type: functional; design: scale not given: the % may be the effect or the level left; summary of the method: as §1
Escherichia coli [15] = experiment: Effect on ompF-lacZ fusion transcription in ompX-negative Escherichia coli mutant assessed as percent decrease in Miller units of beta-galactosidase activity after 90 mins relative to control; type: functional; design: scale not given: the % may be the effect or the level left; summary of the method: as §1
Escherichia coli [16] = experiment: Effect on ompF-lacZ fusion transcription in ompX-negative Escherichia coli mutant assessed as percent decrease in Miller units of beta-galactosidase activity after 120 mins relative to control; type: functional; design: scale not given: the % may be the effect or the level left; summary of the method: as §1
Escherichia coli [17] = experiment: Effect on ompF-lacZ fusion transcription in wild type Escherichia coli AG100 assessed as percent decrease in Miller units of beta-galactosidase activity after 60 mins relative to control; type: functional; design: scale not given: the % may be the effect or the level left; summary of the method: as §1
Escherichia coli [18] = experiment: Effect on ompF-lacZ fusion transcription in wild type Escherichia coli AG100 assessed as percent decrease in Miller units of beta-galactosidase activity after 120 mins relative to control; type: functional; design: scale not given: the % may be the effect or the level left; summary of the method: as §1
Escherichia coli [19] = experiment: Induction of ompX transcription in SoxS-positive Escherichia coli K12 relative to control; type: functional
Escherichia coli [20] = experiment: Effect on ompF-lacZ fusion translation in wild type Escherichia coli MC1061 assessed as percent decrease in Miller units of beta-galactosidase activity after 60 mins relative to control; type: functional; design: scale not given: the % may be the effect or the level left
Summary of the method: (§3)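 E. coli strains carrying ompF-lacZ reporter constructs (pCeJa01/pCeJa02) were grown in LB broth, with or without NaCl, to early exponential phase (OD600 0.2). Stress compounds were then added at subinhibitory concentrations, set from MICs for each strain and promoter, and incubation continued at 37°C. Beta-galactosidase activity (Miller method) was read at time intervals. Percent decrease versus control was calculated, with Student t test and standard deviations.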

Escherichia coli [21] = experiment: Effect on ompF-lacZ fusion translation in ompX-negative Escherichia coli mutant assessed as percent decrease in Miller units of beta-galactosidase activity after 60 mins relative to control; type: functional; design: scale not given: the % may be the effect or the level left; summary of the method: as §1
Escherichia coli [22] = experiment: Increase in ompX-lacZ expression in Escherichia coli deltaompX mutant assessed as ompX upregulation after 60 mins relative to control; type: functional
Summary of the method: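 E. coli ompX::Cm strain transformed by electroporation with pMD08 (ompX-lacZ fusion), grown in LB broth (with or without NaCl) to OD600 0.2. Stresses were then added at strain-specific subinhibitory concentrations derived from MICs; osmotic shock was given as NaCl. Cultures were incubated 60 min at 37°C with growth rate monitored. Miller-unit beta-galactosidase activity is the mean of five independent experiments with SD.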

Klebsiella aerogenes [23] = experiment: Induction of ompX-lacZ expression in Enterobacter aerogenes ATCC 15038 assessed as total RNA content after 30 mins by RT-PCR; type: functional, organism-based
Escherichia coli [24] = experiment: Effect on ompF-lacZ fusion transcription in ompX-negative Escherichia coli mutant assessed as percent decrease in Miller units of beta-galactosidase activity after 60 mins relative to control; type: functional; design: scale not given: the % may be the effect or the level left; summary of the method: as §1
Escherichia coli [25] = experiment: Effect on ompF-lacZ fusion translation in wild type Escherichia coli AG100 assessed as percent decrease in Miller units of beta-galactosidase activity after 90 mins relative to control; type: functional; design: scale not given: the % may be the effect or the level left; summary of the method: as §3
Escherichia coli [26] = experiment: Effect on ompF-lacZ fusion transcription in wild type Escherichia coli AG100 assessed as percent decrease in Miller units of beta-galactosidase activity after 90 mins relative to control; type: functional; design: scale not given: the % may be the effect or the level left; summary of the method: as §1
Escherichia coli [27] = experiment: Effect on ompF-lacZ fusion transcription in marA-negative Escherichia coli CH164 mutant assessed as percent decrease in Miller units of beta-galactosidase activity after 60 mins relative to control; type: functional; design: scale not given: the % may be the effect or the level left; summary of the method: as §1
Escherichia coli [28] = experiment: Effect on ompF-lacZ fusion transcription in marA-negative Escherichia coli CH164 mutant assessed as percent decrease in Miller units of beta-galactosidase activity after 90 mins relative to control; type: functional; design: scale not given: the % may be the effect or the level left; summary of the method: as §1
Escherichia coli [29] = experiment: Effect on ompF-lacZ fusion translation in marA-negative Escherichia coli CH164 mutant assessed as percent decrease in Miller units of beta-galactosidase activity after 60 mins relative to control; type: functional; design: scale not given: the % may be the effect or the level left; summary of the method: as §3
Escherichia coli [30] = experiment: Effect on ompF-lacZ fusion translation in marA-negative Escherichia coli CH164 mutant assessed as percent decrease in Miller units of beta-galactosidase activity after 90 mins relative to control; type: functional; design: scale not given: the % may be the effect or the level left; summary of the method: as §3
Escherichia coli [31] = experiment: Effect on ompF-lacZ fusion translation in marA-negative Escherichia coli CH164 mutant assessed as percent decrease in Miller units of beta-galactosidase activity after 120 mins relative to control; type: functional; design: scale not given: the % may be the effect or the level left; summary of the method: as §3
Escherichia coli [32] = experiment: Effect on ompF-lacZ fusion transcription in marA-negative Escherichia coli CH164 mutant assessed as percent decrease in Miller units of beta-galactosidase activity after 120 mins relative to control; type: functional; design: scale not given: the % may be the effect or the level left; summary of the method: as §3

SMILES	Activity (Escherichia coli [1])	Activity (Escherichia coli [2])	Activity (Escherichia coli [3])	Activity (Escherichia coli [4])	Activity (Escherichia coli [5])	Activity (Escherichia coli [6])	Activity (Escherichia coli [7])	Activity (Escherichia coli [8])	Activity (Klebsiella aerogenes [9])	Activity (Klebsiella aerogenes [10])	Activity (Escherichia coli [11])	Activity (Escherichia coli [12])	Activity (Escherichia coli [13])	Activity (Escherichia coli [14])	Activity (Escherichia coli [15])	Activity (Escherichia coli [16])	Activity (Escherichia coli [17])	Activity (Escherichia coli [18])	Activity (Escherichia coli [20])	Activity (Escherichia coli [22])	also measured
CCn1cc(C(=O)O)c(=O)c2cc(F)c(N3CCNCC3)cc21 [NORFLOXACIN]	27.1%	27.5%	21.7%	22%	14.1%	Active	Active	Active	Active	Active	1.5	14.9%	24%	16.6%	18.6%	19.2%	13.2%	8.2%	–	–	–
C[n+]1ccc(-c2cc[n+](C)cc2)cc1 [PARAQUAT]	–	–	–	–	–	Active	Active	Active	Active	Active	–	–	–	–	–	–	–	–	–	–	Activity (Escherichia coli [19]): 1.2
O=C(O)c1ccccc1O [SALICYLIC ACID]	46.8%	45.6%	40.9%	43.7%	59%	–	Active	Active	Active	Active	–	25%	17.3%	49%	26%	14.8%	29.9%	15.8%	42.5%	2	Activity (Escherichia coli [21]): 35.3%; Activity (Klebsiella aerogenes [23]): Active; Activity (Escherichia coli [24]): 21%; Activity (Escherichia coli [25]): 51.8%; Activity (Escherichia coli [26]): 25.7%; Activity (Escherichia coli [27]): 17.4%; Activity (Escherichia coli [28]): 15.5%
CO[C@@H]1[C@@H](OC(N)=O)[C@@H](O)[C@H](Oc2ccc3c(O)c(NC(=O)c4ccc(O)c(CC=C(C)C)c4)c(=O)oc3c2C)OC1(C)C [NOVOBIOCIN]	38.4%	50.9%	45.3%	55.2%	48.5%	–	Active	Active	Active	Active	Active	28.6%	36.5%	46.8%	25.3%	36%	25.5%	25.7%	21.3%	2	Activity (Escherichia coli [21]): 28.4%; Activity (Klebsiella aerogenes [23]): Active; Activity (Escherichia coli [24]): 17%; Activity (Escherichia coli [25]): 39.8%; Activity (Escherichia coli [29]): 23.6%; Activity (Escherichia coli [30]): 21.2%; Activity (Escherichia coli [31]): 26.9%; Activity (Escherichia coli [26]): 32.6%; Activity (Escherichia coli [27]): 9.5%; Activity (Escherichia coli [28]): 20%; Activity (Escherichia coli [32]): 24.5%
NCCc1ccccc1	–	–	–	–	–	Active	Active	Active	Active	Active	–	–	–	–	–	–	–	–	–	–	–
CCn1cc(C(=O)O)c(=O)c2ccc(C)nc21	–	–	–	–	–	Active	Active	Active	Active	Active	–	–	–	–	–	–	–	–	–	–	–
c1ccc(-c2ccccn2)nc1 [DIPYRIDYL]	16.1%	18.4%	19%	28.6%	52%	–	Active	Active	Active	Active	Active	–	–	55%	–	–	–	–	7.4%	2	Activity (Escherichia coli [25]): 53%
